According to ChEMBL document CHEMBL4364354, “A Bioreductive Prodrug of Cucurbitacin B Significantly Inhibits Tumor Growth in the 4T1 Xenograft Mice Model” (ACS Med Chem Lett, 2019):
Activity calls are given as the source filed them. The calls are words filed in the database; no cut-off is given here.

Tests used:
[1] = biological target: T1, NAD(P)H dehydrogenase [quinone] 1 (Homo sapiens, UniProt P15559); assay: Prodrug activation in human MCF7 cells assessed as NQO1-mediated 6-hydroxy-4,4,5,7,8-pentamethylchroman-2-one formation at 25 uM incubated for 24 hrs by HRMS analysis; format: cell-based; conditions: mcf7, 24 h
[2] = biological target: T1, NAD(P)H dehydrogenase [quinone] 1; assay: Prodrug activation in human MCF7 cells assessed as NQO1-mediated CuB release at 25 uM incubated for 24 hrs by HRMS analysis; format: cell-based; conditions: mcf7, 24 h
[3] = biological target: T1, NAD(P)H dehydrogenase [quinone] 1; assay: Prodrug activation in human MCF7 cells assessed as NQO1-mediated cucurbitacin B formation by ESI-TOFMS analysis; format: cell-based
[4] = Stability of the compound in DMEM medium with 10% FBS incubated for 72 hrs by HPLC analysis
Outline: (§1)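 Prodrugs were held in DMEM with 10% FBS for up to 72 h. The fraction of intact compound remaining over time was followed by HPLC.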

MCF7 [5] = assay: Cytotoxicity against human MCF7 cells assessed as reduction in cell viability incubated for 48 hrs by MTT assay; format: functional, cell-based; conditions: for IC50: MCF7, 48 h
Outline: (§2)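 MTT assay on MCF-7 breast cancer cells and noncancerous Vero cells, with tamoxifen as positive control. One MCF-7 arm was pretreated with the NQO1 inhibitor dicoumarol. IC50 values are from three experiments. Cytotoxicity index is the IC50 of the prodrug in Vero cells relative to the parent cucurbitacin B IC50 in Vero cells.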

[6] = Drug uptake in human MCF7 cell lysate at 25 uM incubated for 24 hrs by HPLC analysis; format: ADME, subcellular; conditions: mcf7, 24 h
Outline: (§3)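 MCF-7 cells were exposed to 25 μM prodrug for 24 h, then lysed. Prodrug concentrations in culture medium and in cell lysate were measured by HPLC against a calibration curve.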

[7] = Cytotoxicity index, ratio of compound IC50 to cucurbitacin B IC50 for cytotoxicity against African green monkey Vero cells by MTT assay; format: cell-based; conditions: chlorocebus sabaeus, read-out: Ratio IC50; outline: as §2
[8] = biological target: T1, NAD(P)H dehydrogenase [quinone] 1; assay: Prodrug activation in human MCF7 cells assessed as NQO1-mediated CuB release in cell lysate at 25 uM incubated for 24 hrs by HPLC analysis; format: subcellular; conditions: mcf7, 24 h
[9] = Stability of the compound in DMEM medium with 10% FBS assessed as compound remaining incubated for 24 hrs by HPLC analysis; outline: as §1
MCF7 [10] = assay: Cytotoxicity against human MCF7 cells assessed as reduction in cell viability incubated for 48 hrs in presence of NQO1 inhibitor dicoumarol by MTT assay; format: functional, cell-based; conditions: MCF7, 48 h; outline: as §2
[11] = biological target: T1, NAD(P)H dehydrogenase [quinone] 1; assay: Prodrug activation in human MCF7 cells assessed as appearance of extended m/z range to 1000 at 25 uM measured after 24 hrs by HRMS analysis; format: cell-based; conditions: mcf7, 24 h
[12] = Drug uptake in human MCF7 cells assessed as compound remaining in culture medium at 25 uM incubated for 24 hrs by HPLC analysis; format: ADME, cell-based; conditions: mcf7, 24 h; outline: as §3
Vero = assay: Cytotoxicity against African green monkey Vero cells assessed as reduction in cell viability incubated for 48 hrs by MTT assay; format: cell-based; conditions: Chlorocebus sabaeus; outline: as §2
[13] = biological target: T1, NAD(P)H dehydrogenase [quinone] 1; assay: (§4) Prodrug activation in human MCF7 cells assessed as NQO1-mediated ((R)-6-((2S,8S,9R,10R,13R,14S,16R,17R)-2-(3-aminopropylcarbamoyloxy)-16-hydroxy-4,4,9,13,14-pentamethyl-3,11-dioxo-2,3,4,7,8,9,10,11,12,13,14,15,16,17-tetradecahydro-1H-cyclopenta[a]phenanthren-17-yl)-6-hydroxy-2-methyl-5-oxohept-3-en-2-yl acetate metabolite formation at 25 uM incubated for 24 hrs by HPLC analysis; format: ADME, cell-based; conditions: mcf7, 24 h
[14] = biological target: T1, NAD(P)H dehydrogenase [quinone] 1; assay: Prodrug activation in human MCF7 cell lysate assessed as NQO1-mediated tetrahydropyrimidin-2(1H)-one formation at 25 uM incubated for 24 hrs by HPLC analysis; format: subcellular; conditions: mcf7, 24 h
[15] = biological target: T1, NAD(P)H dehydrogenase [quinone] 1; assay: Prodrug activation in human MCF7 cells assessed as NQO1-mediated ((R)-6-((2S,8S,9R,10R,13R,14S,16R,17R)-2-(3-aminopropylcarbamoyloxy)-16-hydroxy-4,4,9,13,14-pentamethyl-3,11-dioxo-2,3,4,7,8,9,10,11,12,13,14,15,16,17-tetradecahydro-1H-cyclopenta[a]phenanthren-17-yl)-6-hydroxy-2-methyl-5-oxohept-3-en-2-yl acetate formation by ESI-TOFMS analysis; format: cell-based
[16] = Prodrug activation in human MCF7 cell cultured in DMEM medium with 10% FBS at 25 uM incubated for 24 hrs by HPLC analysis; format: cell-based; conditions: mcf7, 24 h
[17] = biological target: T1, NAD(P)H dehydrogenase [quinone] 1; assay: as §4, with “acetate” for “acetate metabolite”, “HRMS” for “HPLC”; format: cell-based; conditions: mcf7, 24 h
[18] = Toxicity in BALB/c mouse implanted with mouse 4T1 cells assessed as death at 3 mg/kg/day, ip measured after 1 day; format: organism-based; conditions: in vivo, 24 h
Outline: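 BALB/c mice carrying 4T1 breast cancer cell tumours received the test agent once a day, dosed in mg/kg/d. An untreated control group ran alongside. Tumour volume and body weight were followed over the treatment period, survival was recorded after dosing began, and tumours were excised and weighed after sacrifice.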

[19] = Toxicity in BALB/c mouse implanted with mouse 4T1 cells assessed as body weight at 5 mg/kg/day, ip for 2 weeks measured during compound dosing (reference value: -1.48 %); format: organism-based; conditions: in vivo, 336 h
4T1 [20] = assay: Antitumor activity against mouse 4T1 cells implanted in BALB/c mouse assessed as tumor growth inhibition at 5 mg/kg/day, ip for 2 weeks measured daily during compound dosing by digital caliper method relative to control; format: functional; conditions: 4T1, ip, 336 h, read-out: TGI
4T1 [21] = assay: Antitumor activity against mouse 4T1 cells xenografted in BALB/c mouse assessed as tumor weight at 3 to 10 mg/kg/day, ip for 2 weeks (reference value: 500 to 700 mg); format: functional
[22] = Toxicity in BALB/c mouse implanted with mouse 4T1 cells assessed as body weight at 3 mg/kg/day, ip for 2 weeks measured daily during compound dosing (reference value: -1.48 %); format: organism-based; conditions: in vivo, 336 h
[23] = biological target: T1, NAD(P)H dehydrogenase [quinone] 1; assay: Prodrug activation in human MCF7 cells assessed as NQO1-mediated (R)-6-hydroxy-6-((2S,8S,9R,10R,13R,14S,16R,17R)-16-hydroxy-4,4,9,13,14-pentamethyl-2-(methyl(3-(methylamino)propyl)carbamoyloxy)-3,11-dioxo 2,3,4,7,8,9,10,11,12,13,14,15,16,17-tetradecahydro-1H-cyclopenta[a]phenanthren-17-yl)-2-methyl-5-oxohept-3-en-2-yl acetate formation at 25 uM incubated for 24 hrs by HRMS analysis; format: cell-based; conditions: mcf7, 24 h
[24] = biological target: T1, NAD(P)H dehydrogenase [quinone] 1; assay: Prodrug activation in human MCF7 cells assessed as NQO1-mediated (R)-6-hydroxy-6-((2S,8S,9R,10R,13R,14S,16R,17R)-16-hydroxy-4,4,9,13,14-pentamethyl-2-(methyl(3-(methylamino)propyl)carbamoyloxy)-3,11-dioxo 2,3,4,7,8,9,10,11,12,13,14,15,16,17-tetradecahydro-1H-cyclopenta[a]phenanthren-17-yl)-2-methyl-5-oxohept-3-en-2-yl acetate formation by ESI-TOFMS analysis; format: cell-based
[25] = biological target: T1, NAD(P)H dehydrogenase [quinone] 1; assay: Prodrug activation in human MCF7 cells assessed as NQO1-mediated (R)-6-hydroxy-6-((2S,8S,9R,10R,13R,14S,16R,17R)-16-hydroxy-4,4,9,13,14-pentamethyl-2-(methyl(3-(methylamino)propyl)carbamoyloxy)-3,11-dioxo 2,3,4,7,8,9,10,11,12,13,14,15,16,17-tetradecahydro-1H-cyclopenta[a]phenanthren-17-yl)-2-methyl-5-oxohept-3-en-2-yl acetate metabolite formation at 25 uM incubated for 24 hrs by HPLC analysis; format: ADME, cell-based; conditions: mcf7, 24 h
[26] = Toxicity in BALB/c mouse implanted with mouse 4T1 cells assessed as body weight at 10 mg/kg/day, ip for 2 weeks measured daily during compound dosing (reference value: -1.48 %); format: organism-based; conditions: in vivo, 336 h
4T1 [27] = assay: Antitumor activity against mouse 4T1 cells implanted in BALB/c mouse assessed as tumor growth inhibition at 3 to 10 mg/kg/day, ip for 2 weeks measured daily during compound dosing by digital caliper method; format: functional, organism-based
[28] = biological target: T1, NAD(P)H dehydrogenase [quinone] 1; assay: Prodrug activation in human MCF7 cell lysate assessed as NQO1-mediated 1,3-dimethyltetrahydropyrimidin-2(1H)-one formation at 25 uM incubated for 24 hrs by HPLC analysis; format: subcellular; conditions: mcf7, 24 h

T1 sequence (P15559 whole entry): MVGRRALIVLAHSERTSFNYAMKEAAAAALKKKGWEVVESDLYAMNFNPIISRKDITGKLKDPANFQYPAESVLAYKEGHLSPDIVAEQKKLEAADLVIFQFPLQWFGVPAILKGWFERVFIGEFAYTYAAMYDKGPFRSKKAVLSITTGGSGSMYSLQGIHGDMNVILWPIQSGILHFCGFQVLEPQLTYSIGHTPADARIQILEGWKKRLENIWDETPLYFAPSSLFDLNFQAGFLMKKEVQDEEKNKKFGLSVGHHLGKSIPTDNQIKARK

In the case of `CC(=O)OC(C)(C)/C=C/C(=O)[C@](C)(O)[C@H]1[C@H](O)C[C@@]2(C)[C@@H]3CC=C4[C@@H](C[C@H](OC(=O)CC(C)(C)C5=C(C)C(=O)C(C)=C(C)C5=O)C(=O)C4(C)C)[C@]3(C)C(=O)C[C@]12C`, the Drug metabolism [1] is reported as “Metabolite_Detected”, the Drug metabolism [2] is reported as “Metabolite_Detected” and the Drug metabolism [3] is reported as “Metabolite_Detected”. For the same molecule, the Stability [4] was “Stable”, the IC50 (MCF7 [5]) was 16.6 µM and the Drug uptake [6] was “Not Active”. For the same molecule, the selectivity ratio [7] was 1.75, the Drug metabolism [8] was “Metabolite_Detected” and the Stability [9] was greater than 90%. The IC50 (MCF7 [10]) was greater than 100 µM, the Drug metabolism [11] was “Metabolite_Notdetected” and the Drug uptake [12] was 6.21 µM. For the same molecule, the IC50 (Vero) was 0.07 µM.
For `CC(=O)OC(C)(C)/C=C/C(=O)[C@](C)(O)[C@H]1[C@H](O)C[C@@]2(C)[C@@H]3CC=C4[C@@H](C[C@H](OC(=O)NCCCNC(=O)CC(C)(C)C5=C(C)C(=O)C(C)=C(C)C5=O)C(=O)C4(C)C)[C@]3(C)C(=O)C[C@]12C`, the Drug metabolism [1] was “Metabolite_Detected”, the Drug metabolism [2] was “Metabolite_Detected” and the Drug metabolism [3] was “Metabolite_Detected”. For the same molecule, the Drug metabolism [13] was “Metabolite_Detected”, the Stability [4] was “Stable” and the IC50 (MCF7 [5]) was 15.4 µM. For the same molecule, the Drug uptake [6] was “Not Active”, the Drug metabolism [14] was “Metabolite_Notdetected” and the selectivity ratio [7] was 46.8. The Drug metabolism [15] was “Metabolite_Detected”, the Drug metabolism [8] was “Metabolite_Detected” and the Stability [9] was greater than 90%. The Drug metabolism [16] was “Metabolite_Detected”, the IC50 (MCF7 [10]) was greater than 100 µM and the Drug metabolism [11] was “Metabolite_Notdetected”. The IC50 (Vero) was 1.87 µM and the Drug metabolism [17] was “Metabolite_Detected”.
With `Cc1c(C)c2c(c(C)c1O)C(C)(C)CC(=O)O2` the inhibition (MCF7 [5]) was “inactive” and the Activity (Vero) was “Non-Toxic”.
For `CC(=O)OC(C)(C)/C=C/C(=O)[C@](C)(O)[C@H]1[C@H](O)C[C@@]2(C)[C@@H]3CC=C4[C@@H](C[C@H](O)C(=O)C4(C)C)[C@]3(C)C(=O)C[C@]12C`, the IC50 (MCF7 [5]) was 12 µM, the Activity [18] was “Toxic” and the IC50 (MCF7 [10]) was 9.72 µM. The IC50 (Vero) was 0.04 µM.
With `O=C1NCCCN1` the inhibition (MCF7 [5]) was “inactive” and the Activity (Vero) was “Non-Toxic”.
Molecule `Cc1c2ccncc2c(C)c2c1[nH]c1ccccc12` [ELLIPTECINE] has an IC50 (Vero) of 4.06 µM.
With `CC/C(=C(\c1ccccc1)c1ccc(OCCN(C)C)cc1)c1ccccc1` [TAMOXIFEN] the Activity [19] was 4.99% and the inhibition in vivo at 5 mg/kg/day (4T1 [20]) was 55%.
With `CN1CCCN(C)C1=O` the inhibition (MCF7 [5]) was “inactive” and the Activity (Vero) was “Non-Toxic”.
In the case of `CC(=O)OC(C)(C)/C=C/C(=O)[C@](C)(O)[C@H]1[C@H](O)C[C@@]2(C)[C@@H]3CC=C4[C@@H](C[C@H](OC(=O)N(C)CCCN(C)C(=O)CC(C)(C)C5=C(C)C(=O)C(C)=C(C)C5=O)C(=O)C4(C)C)[C@]3(C)C(=O)C[C@]12C`, the Drug metabolism [1] is reported as “Metabolite_Detected”, the Activity (4T1 [21]) is reported as less than 400 mg and the Drug metabolism [2] is reported as “Metabolite_Detected”. For the same molecule, the Drug metabolism [3] was “Metabolite_Detected”, the Activity [22] was 6.46% and the Stability [4] was “Stable”. The IC50 (MCF7 [5]) was 18.1 µM, the Drug uptake [6] was “Not Active” and the selectivity ratio [7] was 310. For the same molecule, the Drug metabolism [8] was “Metabolite_Detected”, the Stability [9] was greater than 90% and the Drug metabolism [23] was “Metabolite_Detected”. For the same molecule, the Drug metabolism [24] was “Metabolite_Detected”, the Drug metabolism [25] was “Metabolite_Detected” and the Activity [26] was -2.49%. For the same molecule, the IC50 (MCF7 [10]) was greater than 100 µM, the Drug metabolism [11] was “Metabolite_Notdetected” and the Drug uptake [12] was 8.39 µM. For the same molecule, the TGI (4T1 [27]) was “Active”, the IC50 (Vero) was 12.4 µM and the Activity [19] was 5.27%. For the same molecule, the Drug metabolism [28] was “Metabolite_Notdetected” and the inhibition in vivo at 5 mg/kg/day (4T1 [20]) was 53.8%.
